Only some compounds are listed: those with a hit (about 1.4% of all), similar ones and a draw of the others.
CHT PAM: allosteric activators of human choline transporter CHT; Q9GZV3; CHT-expressing cells, membrane potential dye, choline EC20; stronger effect = higher value; LV-AA mutant CHT in HEK293 cells; B-score at 10 µM; 0.49% of 310,000 active; AID 488977;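 active = initial fluorescence not abnormally high and integrated response B-score, plate-corrected, over 3 SD above library mean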
Target sequence (Q9GZV3 whole entry, looked up): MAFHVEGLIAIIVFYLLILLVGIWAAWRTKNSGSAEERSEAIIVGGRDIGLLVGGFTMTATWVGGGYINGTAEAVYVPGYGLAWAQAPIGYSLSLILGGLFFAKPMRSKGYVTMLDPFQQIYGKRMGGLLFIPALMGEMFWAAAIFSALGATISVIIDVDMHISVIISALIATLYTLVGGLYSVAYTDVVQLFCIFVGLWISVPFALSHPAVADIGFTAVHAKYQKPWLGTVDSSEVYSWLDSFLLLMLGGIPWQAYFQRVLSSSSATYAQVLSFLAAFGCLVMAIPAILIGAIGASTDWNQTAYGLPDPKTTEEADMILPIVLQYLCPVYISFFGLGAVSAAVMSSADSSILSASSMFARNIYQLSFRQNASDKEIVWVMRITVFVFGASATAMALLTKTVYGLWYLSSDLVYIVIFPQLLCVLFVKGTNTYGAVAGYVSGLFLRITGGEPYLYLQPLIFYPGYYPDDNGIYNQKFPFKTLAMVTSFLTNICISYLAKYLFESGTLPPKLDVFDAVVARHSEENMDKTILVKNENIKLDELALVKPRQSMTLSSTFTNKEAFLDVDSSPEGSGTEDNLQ
TNAP act hi DEA: TNAP (human) activation, high acceptor; purified TNAP, CDP-star luminescence, 1 M DEA, 30 min; stronger effect = higher value; 0 = EDTA background, 1 = DMSO-only activity; AID 1136; activation factor at 20 µM; 200,000 tested, under 10 active;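 active = activation factor at least 2 at 20 µM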
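Assay system: human TNAP; Input: enzyme diluted 1/800 final; Reagent: CDP-star luminogenic substrate at 100 µM final; Timing: 30 min, room temperature; Signal: luminescence; Evaluation: TNAP activation factor scaled between EDTA and DMSO control wells.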
TNAP inh no acc: TNAP (human) inhibition, acceptor-free conditions; P05186; purified TNAP, CDP-star luminescence, 30 min; 0.26% of 200,000 active; inhibition, % at 20 µM; AID 1012;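 active = tissue-nonspecific alkaline phosphatase inhibition above about 50% at 20 µM in the single-dose screen, limit read from the data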
CHT block: inhibits the human high affinity choline transporter; Q9GZV3; CHT-expressing cells, membrane potential dye, choline response; stronger effect = lower value; B-score at 10 µM; 0.86% of 310,000 active;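 active = B-score over 3 SD under the library average, and starting fluorescence ratio not unusually high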;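 note: choline stimulus applied at its EC90 after an EC20 pre-addition; B-score computed on integrated fluorescence ratio after choline addition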
TNAP inh hiacc: inhibitors of human TNAP at high phosphate acceptor concentration | P05186 | purified TNAP, CDP-star luminescence, 1 M DEA | inhibition, % at 20 µM | 0.03% of 200,000 active | AID 1135;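 active = over 50% inhibition of tissue-nonspecific alkaline phosphatase at 20 µM in the single-dose screen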
ABCB6 inh MLPCN: blocks the human ABCB6 transporter; Q9NP58; K562-ABCB6 porphyrin accumulation, flow cytometry, 1 h; stronger effect = lower value; fluorescence ratio to DMSO, % at 10 µM; 0.19% of 360,000 active;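 active = fluorescence ratio to DMSO below 75%, the collection mean minus 3 SD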;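 note: signal is porphyrin accumulated inside mitochondria; lower ratio means ABCB6 inhibition with less porphyrin fluorescence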
CHT activ conf: confirmation of human choline transporter (CHT) activators | shares compounds with CHT PAM | CHT-expressing cells, membrane potential dye fluorescence (FDSS); % of choline EC20–EC90 response window; HEK293 expressing CHT LV-AA mutant; choline added at its EC20 | activation, % at 10 µM | 91% of 2,500 active;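 active = primary screen active, with duplicate mean activation above negative control mean plus 3 SD, cut at about 11% in these data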
HEK293 MP dye: counter-screen for CHT activators: effect in parental HEK293 cells | shares compounds with CHT PAM | membrane potential dye fluorescence (FDSS); measured after EC20 choline addition | ratio readout change at 10 µM, hits read low | 62% of 2,500 active;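 active = duplicate-averaged ratio beyond 3 SD from buffer wells, up or down, though filed actives are nearly all decreases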
Large screens that a line does not name were inactive (follow-up assays come after a bar, where shown).

CC1CCC(C(C)C)C(OC(=O)C[n+]2cc(-c3ccc(Cl)cc3)n3c2CCC3)C1 (configuration not stated)	CHT PAM 14 (no result: TNAP act hi DEA, TNAP inh no acc, TNAP inh hiacc) | CHT activ conf 83 | HEK293 MP dye inactive
CC(Sc1nnc(-c2cccnc2)n1N)C(=O)Nc1ccc2c(c1)OCCO2 (configuration not stated)	none (no result: CHT PAM, TNAP act hi DEA, TNAP inh no acc, CHT block, TNAP inh hiacc)
CC(C)(C)OC(=O)N1CCCC(C(=O)Nc2ccc(C(=O)N3CCOCC3)cc2)C1 (configuration not stated)	none (no result: CHT PAM, TNAP act hi DEA, TNAP inh no acc, CHT block, TNAP inh hiacc)
CC1CCCCN1CCNC(=O)c1cc2c(=O)n(C)c3ccccc3c2n1C (configuration not stated)	none | CHT activ conf 29.7 | HEK293 MP dye -20.8
c1ccc(CN2C3=NCCN3c3ccccc32)cc1	none
COc1ccccc1-c1nc2s/c(=C\c3cccs3)c(=O)n2n1	none
CC(=O)N1CCN(C2=Nc3cccc4cccc2c34)CC1	CHT PAM 9.83 | CHT activ conf 51.7 | HEK293 MP dye -76.5
COC(=O)c1ccc(OCCN2C3=NCCN3c3ccccc32)cc1	none | CHT activ conf 17.1 | HEK293 MP dye -40.5
O=C(COC(=O)C1CCN(c2ccc(C(F)(F)F)cn2)CC1)NCc1ccccc1	none (no result: CHT PAM, TNAP act hi DEA, TNAP inh no acc, CHT block, TNAP inh hiacc)
COc1ccccc1N1CCN(C2=Nc3cccc4cccc2c34)CC1	none | CHT activ conf 39.1 | HEK293 MP dye -58.4
CCN(CC)c1nc(N2CCN(C)CC2)nc2ccccc12	none (no result: TNAP act hi DEA, TNAP inh no acc, TNAP inh hiacc) | CHT activ conf 60 | HEK293 MP dye -58
CCCN(CCC)CC(O)CN1C(=O)NC(C)(C)C1=O (configuration not stated)	none
COc1ccc(-c2c3c(=O)n(C)c(=O)n(C)c3cn2C2CCCCC2)cc1	CHT PAM 6.85 | CHT activ conf 23.2 | HEK293 MP dye inactive
CCCC(NC(=O)C(C)Sc1nnnn1C1CC1)c1ccccc1 (configuration not stated)	none (no result: CHT PAM, TNAP act hi DEA, TNAP inh no acc, CHT block, TNAP inh hiacc)
CCON1C(=O)CN(C(=O)OC)C1c1ccc(Cl)cc1Cl (configuration not stated)	none | CHT activ conf inactive | HEK293 MP dye inactive
CCC1=[N+](CC(=O)c2ccc(Br)cc2)CCn2c(C)ccc21	none (no result: TNAP act hi DEA, TNAP inh no acc, TNAP inh hiacc)
O=C(OCc1ccc([N+](=O)[O-])cc1)c1cc([N+](=O)[O-])ccc1N1CCOCC1	none (no result: TNAP act hi DEA, TNAP inh no acc, TNAP inh hiacc)
CC(=O)c1cccc(NC(=O)COC(=O)[C@@H](NC(=O)OCc2ccccc2)C(C)C)c1	none
CCn1cc(Cl)c(C(=O)Nc2nc3ccccc3n2CCN2CCCCC2)n1	CHT PAM 9.6 | CHT activ conf 53 | HEK293 MP dye -67
Cc1nn(-c2ccccc2)c(Cl)c1CN(C(=O)CCl)c1cccc2ccccc12	CHT PAM 8.96 | CHT activ conf 35.8 | HEK293 MP dye inactive
Cn1cc(/C=C2\SC(=O)N(c3ccc(O)cc3)C2=O)c2ccccc21	none (no result: TNAP act hi DEA, TNAP inh no acc, TNAP inh hiacc)
c1ccc(C[n+]2cccc3c4ccccc4ccc32)cc1	CHT PAM 6.44 | CHT activ conf 77.0 | HEK293 MP dye -74.6
CC1(C)N=C(SCC(=O)Nc2ccccc2)C(c2ccc(Cl)cc2)=N1	none
Nc1ccc2c(c1)N1CCN=C1S2	none | CHT activ conf 54.0 | HEK293 MP dye -48.6
Cc1nc(N2CCN(C(=O)c3ccco3)CC2)c2c3c(sc2n1)CCCC3	none
O=C(c1cccs1)N(c1ccc(Br)cc1)C1C=CS(=O)(=O)C1 (configuration not stated)	none
CCCCNC(=O)COCc1cc(-c2ccc3c(c2)OCO3)on1	CHT PAM 10 (no result: TNAP act hi DEA, TNAP inh no acc, TNAP inh hiacc) | CHT activ conf 29 | HEK293 MP dye inactive
CCOC(=O)C1CCN(C(=O)c2cc3cc(C)ccc3[nH]2)CC1	none (no result: TNAP act hi DEA, TNAP inh no acc, TNAP inh hiacc)
O=C(Nc1cccc(-n2cnnn2)c1)c1ccc(OC(F)(F)F)cc1	none (no result: TNAP act hi DEA, TNAP inh no acc, TNAP inh hiacc)
CCc1nn2c(NCCCO)cc(C)nc2c1-c1ccc(F)cc1	none (no result: TNAP act hi DEA, TNAP inh no acc, TNAP inh hiacc)
CCS(=O)(=O)C1=NSC2=NC(=O)/C(=C\c3ccc(OC(=O)c4ccco4)cc3)C(=N)N21	none (no result: TNAP act hi DEA, TNAP inh no acc, TNAP inh hiacc)
COc1ccc(/C=N/N(C)C2=NCCN2)c(OC)c1OC	CHT PAM 7 (no result: TNAP act hi DEA, TNAP inh no acc, TNAP inh hiacc) | CHT activ conf 48 | HEK293 MP dye -30
Cc1ccsc1/C=N/NC(=O)c1c[nH]c2ccccc12	none
